An excerpt weighted towards active compounds, which were near 3% of everything screened.
MC4R antagonist = MC4R antagonists of cAMP signaling, primary screen, cell-based, TR-FRET, antagonist arm of biased-ligand search | MC4R-expressing cells, MTII-stimulated cAMP, LANCE TR-FRET | AID 540295, 2011 | inhibition, % at 6.5 µM | 0.48% of 360,000 active | Melanocortin receptor 4 (Homo sapiens), P32245;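 active = inhibition above its plate's cutoff, the mean of tested wells on that plate plus 3 SD, cut at about 29% in these data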;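 also: 0% = Melanotan II alone and 100% = Melanotan II plus saturating MCL0020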
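Material: U2OS-MC4R stable cell line | Reagent: Melanotan II challenge after compound preincubation | Doses: One concentration, 6.5 µM nominal | Incubation: 30-min compound preincubation, 1-h Melanotan II challenge, 1-h detection, room temperature | Signal: TR-FRET cAMP assay | Replicates: One well per compound, no replicates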
Beta2AR agonist = beta2AR agonists driving receptor internalization, primary screen, cell-based, FAP fluorogen, flow cytometry | response, % (no concentration beside the values) | Am2.2-beta2AR cells | 0.43% of 340,000 active;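 active = response above a set limit, near 3 SD of response in nonfluorescent compounds, cut at about 42% in these data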
MC4R barr agon = MC4R agonists recruiting beta-arrestin, primary screen, cell-based, luminescence, agonist arm of biased-ligand search | Melanocortin receptor 4 (Homo sapiens), P32245 | U2OS MC4R beta-arrestin complementation; percent of melanotan II response, DMSO zero | activation, % at 8.9 µM | 0.98% of 360,000 active | AID 540308, 2011;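 active = activation above a per-plate cutoff, the mean activation of sample wells on that plate plus 3 SD, cut at about 8% in these data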
ABHD5-PLIN5 inh = ABHD5-PLIN5 interaction inhibitors, primary screen, cell lysate, split luciferase complementation, luminescence. AID 602281, 2012. Perilipin-5 (Homo sapiens) + 1-acylglycerol-3-phosphate O-acyltransferase ABHD5 (Homo …. inhibition, % at 4 µM. Split G. princeps luciferase complementation, 4 h. 0.78% of 360,000 active;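 active = inhibition above the mean inhibition across every tested compound plus 3 SD, cut at about 22% in these data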;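 also: 0% = DMSO only wells and the 100% control is not disclosed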
Target sequence (Q00G26 whole entry, looked up): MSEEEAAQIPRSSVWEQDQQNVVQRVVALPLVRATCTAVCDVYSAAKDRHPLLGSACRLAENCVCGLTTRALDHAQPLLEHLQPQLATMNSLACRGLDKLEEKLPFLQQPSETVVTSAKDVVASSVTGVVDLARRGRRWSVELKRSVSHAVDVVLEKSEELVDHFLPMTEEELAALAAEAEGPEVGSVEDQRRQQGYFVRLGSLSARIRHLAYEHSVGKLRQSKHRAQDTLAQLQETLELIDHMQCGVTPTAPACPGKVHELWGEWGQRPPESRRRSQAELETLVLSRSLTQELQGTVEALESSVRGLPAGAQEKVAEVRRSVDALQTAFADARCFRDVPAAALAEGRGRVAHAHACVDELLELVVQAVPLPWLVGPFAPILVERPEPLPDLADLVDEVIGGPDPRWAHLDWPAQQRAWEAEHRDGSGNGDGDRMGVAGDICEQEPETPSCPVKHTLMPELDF
Target sequence (Q8WTS1 whole entry, looked up): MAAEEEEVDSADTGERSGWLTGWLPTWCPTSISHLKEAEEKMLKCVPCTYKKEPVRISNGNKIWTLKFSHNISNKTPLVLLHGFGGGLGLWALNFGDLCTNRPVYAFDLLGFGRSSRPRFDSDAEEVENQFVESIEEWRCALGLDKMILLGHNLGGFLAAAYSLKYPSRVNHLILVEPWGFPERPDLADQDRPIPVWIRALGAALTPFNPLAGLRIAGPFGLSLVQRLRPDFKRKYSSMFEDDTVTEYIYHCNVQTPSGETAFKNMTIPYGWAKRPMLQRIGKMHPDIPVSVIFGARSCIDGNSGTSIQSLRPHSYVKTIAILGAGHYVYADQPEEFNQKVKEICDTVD
PfGluPho inh = PfG6PD enzyme inhibitors, primary screen, biochemical, fluorescence intensity, uHTS; PfGluPho enzyme, NADPH resazurin-diaphorase fluorescence; glucose-6-phosphate dehydrogenase-6-phosphogluconolactonase (Plasmodium falciparum 3D7); AID 504690, 2011; inhibition, % at 20 µM; 0.78% of 350,000 active;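 active = inhibition reaching at least a set limit at 20 µM in the primary screen, cut at about 59% in these data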;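 also: 0% = DMSO wells with substrate and 100% = DMSO wells lacking glucose-6-phosphate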
U2OS cAMP counter = nonselective cAMP signaling inhibitors, parental cells, counter-screen for MC4R biased antagonist project, cell-based, TR-FRET, U2OS, forskolin, triplicate | 26% of 1,600 active | shares compounds with MC4R antagonist | inhibition, % at 6.5 µM | AID 602193, 2012 | LANCE TR-FRET;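 active = mean inhibition over triplicates above the low-control well mean plus 3 SD, set per campaign, cut at about 13% in these data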;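 also: signal is single emission at 671 nm which falls as cellular cAMP rises; 0% = forskolin-stimulated wells and 100% = buffer without forskolin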
MC4R antag conf = MC4R cAMP antagonists, retest, confirmation, cell-based, TR-FRET | shares compounds with MC4R antagonist | MC4R-expressing cells, MTII-stimulated cAMP | inhibition, % at 6.5 µM | 27% of 1,600 active | AID 602195, 2012; in the data active = inhibition above about 29%;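 also: 0% = agonist stimulated wells alone and 100% = agonist stimulated wells plus saturating reference antagonist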
* marks the source's active call; other numbers are inactive results; . = no result given.

SMILES | MC4R antagonist | Beta2AR agonist | MC4R barr agon | ABHD5-PLIN5 inh | PfGluPho inh | U2OS cAMP counter | MC4R antag conf
Cc1ccc(NC(=O)c2ccccc2[N+](=O)[O-])nc1 | 38* | -4 | 1 | -1 | -14 | 0 | -8
O=C(CSc1c2c(nc3ccc(Cl)cc13)CCCC2)N1CCN(C(=O)c2ccco2)CC1 | 41* | 23 | -2 | 22 | 13 | -10 | 21
CCN(Cc1ccncc1)Cc1nc(Cc2ccccc2Cl)no1 | -1 | -6 | 1 | 0 | 6 | . | .
COC(=O)COc1cccc(NC(=O)C(c2ccccc2)c2ccccc2)c1 | 29* | 8 | 2 | 5 | -1 | 7 | 15
c1ccc(-c2nc3c([nH]2)CCc2nonc2-3)cc1 | 29* | 0 | -2 | 0 | 27 | 1 | -3
O=C(O)c1cc(-c2ccc(Cl)s2)nc2ccccc12 | 34* | 0 | 1 | -4 | 7 | 12 | 28
O=C(CN1C2CCCC1CC(NC(=O)c1ccccc1)C2)Nc1ccccc1 (configuration not stated) | 5 | -8 | 1 | -1 | 0 | . | .
CN(C)C(CNC(=O)c1cc(S(=O)(=O)N(C)c2ccccc2)ccc1Cl)c1cccs1 (configuration not stated) | 2 | -4 | -1 | 2 | 3 | . | .
CC(=O)n1cc(N(C(=O)CCl)c2ccc(C)cc2)c2ccccc21 | 46* | -162 | 17* | 11 | 1 | -21 | 45*
CCCN(C(=O)c1cccc(S(=O)(=O)N2CCCc3ccccc32)c1)C1CCS(=O)(=O)C1 (configuration not stated) | 6 | -1 | -4 | -7 | 13 | . | .
COCC(C)NC(=O)c1cc(OC)cc(OC)c1 (configuration not stated) | 36* | -5 | 0 | 0 | 9 | 1 | 5
Nc1c(C(=O)NCc2ccc3c(c2)OCO3)nnn1Cc1cccc(F)c1 | 1 | 0 | -1 | 1 | 6 | . | .
CC(=O)Nc1cccc(-c2cc(NC(C)=O)c3ncc(-c4cccc(C(F)(F)F)c4)n3c2)c1 | 11 | . | 4 | 1 | . | . | .
CCOc1ccc2nc(NC(=O)C3CCCN(S(=O)(=O)c4cccc5nonc45)C3)sc2c1 (configuration not stated) | 33* | 10 | 1 | -10 | -3 | 4 | 22
Cc1ccccc1N(CC(=O)NC1CCCCC1)C(=O)CNC(=O)c1cccs1 | 30* | -1 | 2 | -8 | -1 | -17 | -33
CSc1ccccc1OCc1cc(C(=O)N2CCC[C@H]2C(N)=O)no1 | -1 | -3 | -4 | -6 | 14 | . | .
COc1ccc(OC)c(NC(=O)c2cccc(NC(=O)c3ccccc3)c2)c1 | -2 | 9 | 0 | 3 | -1 | . | .
COc1ccc(-n2c(-c3cccc(OC)c3)nc(=S)c3c2CCCC3)cc1 | 31* | 10 | -1 | 12 | 13 | 17* | 33*
COc1cccc(C2c3[nH]c4ccccc4c3C[C@H]3C(=O)N(c4ccccc4C(=O)NCCCN4CCOCC4)C(=O)N23)c1 (some centres not stated) | 11 | 3 | -2 | 2 | 14 | . | .
CS(=O)(=O)c1ccc(C(=O)OCC(=O)NC(=O)C2CCCCC2)cc1[N+](=O)[O-] | 33* | 12 | -4 | 13 | 9 | 25* | 43*
CC(C)OCCCNC(=O)c1sc(=S)n(C)c1N | -2 | -28 | 0 | -3 | 23 | . | .
O=C(O)c1c(-c2ccccc2)cnc2ccccc12 | 16 | . | 1 | -3 | -17 | . | .
CCOc1ccc(N(CC(=O)NC2CCCCC2)C(=O)CCC(=O)Nc2nccs2)cc1 | 12 | -7 | -1 | -2 | -1 | . | .
CCn1c(SCc2nc3ccccc3[nH]2)nnc1-c1cccnc1 | 1 | -2 | -2 | -1 | 39 | . | .
Cc1cc(C)c(C)c(S(=O)(=O)Nc2ccccc2C(=O)NN2CCOCC2)c1C | 10 | 1 | -2 | -4 | -16 | . | .
SMILES | MC4R antagonist | Beta2AR agonist | MC4R barr agon | ABHD5-PLIN5 inh | PfGluPho inh | U2OS cAMP counter | MC4R antag conf
CCOC(=O)COc1ccc2c(=O)c(-c3ccccc3)coc2c1 | 39* | 7 | -1 | 2 | -6 | 19* | 43*
O=C(CNC(=O)c1cccs1)Nc1ncccc1O | -2 | -5 | 0 | 9 | 11 | . | .
COc1ccccc1-n1c(SCC(=O)O)nc2c(sc(=S)n2-c2ccc(C)c(C)c2)c1=O | -2 | 1 | -1 | -4 | 30 | . | .
O=C(Oc1cccc(C(=S)N2CCOCC2)c1)c1ccc([N+](=O)[O-])cc1[N+](=O)[O-] | 37* | 2 | -1 | -1 | 39 | 6 | 29*
O=C(CSc1ccccn1)C12CC3CC(CC(C3)C1)C2 | 32* | -6 | 4 | -9 | 7 | 2 | -5
CCOc1ccccc1/C=C(\C#N)C(=O)Nc1cccc(C(=O)O)c1 | 38* | 22 | 0 | 2 | -18 | 0 | 0
COc1ccccc1C(=O)NC(CCSC)C(=O)OCC(=O)N1CCCC1=O (configuration not stated) | 29* | 2 | -2 | -5 | 9 | 17* | 42*
CCOC(=O)c1c(-c2ccccc2)csc1NC(=O)COc1ccc2c(C)cc(=O)oc2c1 | 30* | 1 | 0 | 2 | -16 | 1 | 1
S=c1[nH]ccc2ccccc12 | 29* | 4 | -2 | 0 | 55 | -3 | 0
COc1ccc(N2C(=O)CC(Cc3ccccc3)C2=O)cc1 (configuration not stated) | 2 | -6 | -3 | -4 | -1 | . | .
COc1ccc(N2CCN(C(c3cccs3)C(C)NC(=O)c3ccc4c(c3)OCO4)CC2)cc1 (configuration not stated) | 34* | 4 | 1 | -1 | 4 | -3 | -10
COC(=O)c1c(NC(=O)C2COc3ccccc3O2)sc2c1CCN(C(=O)OC)C2 (configuration not stated) | 31* | . | 1 | 10 | 6 | 2 | 26
CC1CCC(NC(=O)C(NS(=O)(=O)c2ccc(Br)cc2)C(C)C)CC1 (configuration not stated) | 0 | . | -1 | 0 | 2 | . | .
